Experimental data: ChEMBL document CHEMBL1157693, “Microwave assisted synthesis and antimicrobial activity of 2-quinoxalinone-3-hydrazone derivatives” (2010)
Converted amounts (≈) assume the structure as drawn. The source made the active and inactive calls. The rule behind the calls is not given here.

Tests used:
Format in all cases: functional
[1] = tested on: Candida albicans; experiment: Antifungal activity against Candida albicans after 3 days by agar well diffusion method
[2] = tested on: Bacillus cereus; experiment: Antibacterial activity against Bacillus cereus NCIB 6349 after 24 hrs by agar well diffusion method
Summary of the method: (§1)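 Agar well diffusion. Clinical isolates were first checked for viability, then grown in nutrient broth for 8 h at 37 °C. About 0.2 ml of broth culture was mixed into 18 ml molten diagnostic sensitivity test agar cooled to 45 °C and poured into plates. Compounds in DMSO went into bored wells, with streptomycin as reference. Plates stood 1 h for diffusion, then were incubated upright at 37 °C for 24 h. Clear inhibition zones were read in mm.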

[3] = tested on: Bacillus subtilis; experiment: Antibacterial activity against Bacillus subtilis NCIB 3610 after 72 hrs; settings: NCIB 3610, 72 h
Summary of the method: (§2)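 MIC by the Russell and Furr method, run on selected Gram-positive and Gram-negative strains. Once the agar had set and its surface had dried, nutrient agar plates were streaked with overnight broth cultures. They were incubated at 37 °C for up to 72 h and scored for presence or absence of growth.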

[4] = tested on: Geobacillus stearothermophilus; experiment: Antibacterial activity against Bacillus stearothermophilus NCIB 8222 after 72 hrs; settings: NCIB 8222, 72 h; summary of the method: as §2
[5] = tested on: Klebsiella pneumoniae; experiment: Antibacterial activity against Klebsiella pneumoniae NCIB 418 after 72 hrs; settings: NCIB 418, 72 h; summary of the method: as §2
[6] = tested on: Pseudomonas aeruginosa; experiment: Antibacterial activity against Pseudomonas aeruginosa NCIB 950 after 24 hrs by agar well diffusion method; summary of the method: as §1
[7] = tested on: Klebsiella pneumoniae; experiment: Antibacterial activity against Klebsiella pneumoniae NCIB 418 after 24 hrs by agar well diffusion method; summary of the method: as §1
[8] = tested on: Bacillus anthracis; experiment: Antibacterial activity against Bacillus anthracis after 24 hrs by agar well diffusion method
[9] = tested on: Escherichia coli; experiment: Antibacterial activity against Escherichia coli NCIB 86 after 24 hrs by agar well diffusion method; summary of the method: as §1
[10] = tested on: Bacillus anthracis; experiment: Antibacterial activity against Bacillus anthracis after 72 hrs
[11] = tested on: Escherichia coli; experiment: Antibacterial activity against Escherichia coli NCIB 86 after 72 hrs; settings: NCIB 86, 72 h; summary of the method: as §2
[12] = tested on: Pseudomonas fluorescens; experiment: Antibacterial activity against Pseudomonas fluorescens NCIB 3756 after 24 hrs by agar well diffusion method; summary of the method: as §1
[13] = tested on: Shigella dysenteriae; experiment: Antibacterial activity against Shigella dysenteriae after 72 hrs
Summary of the method: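 MIC by agar dilution: compound-containing nutrient agar was set and surface-dried, then streaked with overnight broth culture of the clinical isolate. Incubated at 37 °C for up to 72 h and scored for presence or absence of growth. Streptomycin was the reference.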

[14] = tested on: Bacillus subtilis; experiment: Antibacterial activity against Bacillus subtilis NCIB 3610 after 24 hrs by agar well diffusion method; summary of the method: as §1
[15] = tested on: Staphylococcus aureus; experiment: Antibacterial activity against Staphylococcus aureus NCIB 8588 after 24 hrs by agar well diffusion method; summary of the method: as §1
[16] = tested on: Bacillus cereus; experiment: Antibacterial activity against Bacillus cereus NCIB 6349 after 72 hrs; summary of the method: as §2
[17] = tested on: Staphylococcus aureus; experiment: Antibacterial activity against Staphylococcus aureus NCIB 8588 after 72 hrs; settings: NCIB 8588, 72 h; summary of the method: as §2
[18] = tested on: Shigella dysenteriae; experiment: Antibacterial activity against Shigella dysenteriae after 24 hrs by agar well diffusion method
[19] = tested on: Geobacillus stearothermophilus; experiment: Antibacterial activity against Bacillus stearothermophilus NCIB 8222 after 24 hrs by agar well diffusion method; summary of the method: as §1

O=C1Nc2ccccc2/C1=N/Nc1nc2ccccc2[nH]c1=O
inhibition zone (IZ) [1]: 20 mm | inhibition zone (IZ) [2]: 0 mm | MIC [3]: 62.5 µg/mL (≈ 205 µM) | MIC [4]: 62.5 µg/mL (≈ 205 µM) | MIC [5]: 62.5 µg/mL (≈ 205 µM) | inhibition zone (IZ) [6]: 17 mm | inhibition zone (IZ) [7]: 12 mm | inhibition zone (IZ) [8]: 11 mm | inhibition zone (IZ) [9]: 10 mm | MIC [10]: 125 µg/mL (≈ 409 µM) | MIC [11]: 125 µg/mL (≈ 409 µM) | inhibition zone (IZ) [12]: 0 mm | MIC [13]: 15.6 µg/mL (≈ 51.1 µM) | inhibition zone (IZ) [14]: 14 mm | inhibition zone (IZ) [15]: 19 mm | MIC [16]: inactive | MIC [17]: 31.3 µg/mL (≈ 103 µM) | inhibition zone (IZ) [18]: 0 mm | inhibition zone (IZ) [19]: 13 mm

CC12CCC(C/C1=N\Nc1nc3ccccc3[nH]c1=O)C2(C)C (stereo not given)
inhibition zone (IZ) [1]: 21 mm | inhibition zone (IZ) [2]: 10 mm | MIC [3]: 15.6 µg/mL (≈ 50.3 µM) | MIC [4]: 31.3 µg/mL (≈ 101 µM) | MIC [5]: 31.3 µg/mL (≈ 101 µM) | inhibition zone (IZ) [6]: 13 mm | inhibition zone (IZ) [7]: 16 mm | inhibition zone (IZ) [8]: 5 mm | inhibition zone (IZ) [9]: 18 mm | MIC [10]: 125 µg/mL (≈ 403 µM) | MIC [11]: 15.6 µg/mL (≈ 50.3 µM) | inhibition zone (IZ) [12]: 0 mm | MIC [13]: inactive | inhibition zone (IZ) [14]: 16 mm | inhibition zone (IZ) [15]: 11 mm | MIC ([16]; NCIB 6349, 72 h): 62.5 µg/mL (≈ 201 µM) | MIC [17]: 62.5 µg/mL (≈ 201 µM) | inhibition zone (IZ) [18]: 0 mm | inhibition zone (IZ) [19]: 14 mm

C/C(=N\Nc1nc2ccccc2[nH]c1=O)c1cc2cc(C)ccc2oc1=O
inhibition zone (IZ) [1]: 10 mm | inhibition zone (IZ) [2]: 25 mm | MIC [3]: 31.3 µg/mL (≈ 86.9 µM) | MIC [4]: 31.3 µg/mL (≈ 86.9 µM) | MIC [5]: 31.3 µg/mL (≈ 86.9 µM) | inhibition zone (IZ) [6]: 10 mm | inhibition zone (IZ) [7]: 19 mm | inhibition zone (IZ) [8]: 14 mm | inhibition zone (IZ) [9]: 15 mm | MIC [10]: 62.5 µg/mL (≈ 173 µM) | MIC [11]: 62.5 µg/mL (≈ 173 µM) | inhibition zone (IZ) [12]: 0 mm | MIC [13]: 62.5 µg/mL (≈ 173 µM) | inhibition zone (IZ) [14]: 16 mm | inhibition zone (IZ) [15]: 19 mm | MIC ([16]; NCIB 6349, 72 h): 7.8 µg/mL (≈ 21.6 µM) | MIC [17]: 15.6 µg/mL (≈ 43.3 µM) | inhibition zone (IZ) [18]: 12 mm | inhibition zone (IZ) [19]: 15 mm

O=C1Nc2ccc(Cl)cc2/C1=N/Nc1nc2ccccc2[nH]c1=O
inhibition zone (IZ) [1]: 18 mm | inhibition zone (IZ) [2]: 28 mm | MIC [3]: 15.6 µg/mL (≈ 45.9 µM) | MIC [4]: 7.8 µg/mL (≈ 23 µM) | MIC [5]: 7.8 µg/mL (≈ 23 µM) | inhibition zone (IZ) [6]: 0 mm | inhibition zone (IZ) [7]: 20 mm | inhibition zone (IZ) [8]: 20 mm | inhibition zone (IZ) [9]: 19 mm | MIC [10]: 15.6 µg/mL (≈ 45.9 µM) | MIC [11]: 15.6 µg/mL (≈ 45.9 µM) | inhibition zone (IZ) [12]: 0 mm | MIC [13]: 62.5 µg/mL (≈ 184 µM) | inhibition zone (IZ) [14]: 20 mm | inhibition zone (IZ) [15]: 25 mm | MIC ([16]; NCIB 6349, 72 h): 7.8 µg/mL (≈ 23 µM) | MIC [17]: 7.8 µg/mL (≈ 23 µM) | inhibition zone (IZ) [18]: 10 mm | inhibition zone (IZ) [19]: 24 mm

Cc1ccc2c(c1)/C(=N/Nc1nc3ccccc3[nH]c1=O)C(=O)N2
inhibition zone (IZ) [1]: 30 mm | inhibition zone (IZ) [2]: 10 mm | MIC [3]: 31.3 µg/mL (≈ 98 µM) | MIC [4]: 62.5 µg/mL (≈ 196 µM) | MIC [5]: 15.6 µg/mL (≈ 48.9 µM) | inhibition zone (IZ) [6]: 0 mm | inhibition zone (IZ) [7]: 17 mm | inhibition zone (IZ) [8]: 0 mm | inhibition zone (IZ) [9]: 14 mm | MIC [10]: inactive | MIC [11]: 31.3 µg/mL (≈ 98 µM) | inhibition zone (IZ) [12]: 0 mm | MIC [13]: 31.3 µg/mL (≈ 98 µM) | inhibition zone (IZ) [14]: 15 mm | inhibition zone (IZ) [15]: 19 mm | MIC ([16]; NCIB 6349, 72 h): 62.5 µg/mL (≈ 196 µM) | MIC [17]: 15.6 µg/mL (≈ 48.9 µM) | inhibition zone (IZ) [18]: 14 mm | inhibition zone (IZ) [19]: 13 mm
